According to paper PMC5474308 (Biochimica et biophysica acta, 2015):
Read-outs that look alike come from different tables or passages of the source. Ends that are not written are not given here.

Assays:
[1] = test system: PAK2 (pT402) in pancreatic acini; assay: PAK2 T402 phosphorylation after stimulation by secretagogues and growth factors; format: cell-based, rat; settings: for effect on phosphorylation of (T402) PAK2: VIP 10 nM, secretin 10 nM, endothelin 1 10 nM, 1 min; for T402 PAK2 phosphorylation by growth factors, % of control: EGF 10 nM 5 min, bFGF 100 ng/ml 5 min, PDGF 100 ng/ml 10 min (p<0.05), insulin 1 μM 10 min (p=0.08), 5 independent experiments; for PAK2 activation (abstract, words): rat pancreatic acini; for effect of growth factors on PAK2 threonine 402 phosphorylation: IGF-1 100 nM 10 min, HGF 1 nM 10 min, insulin 1 μM 10 min
[2] = test system: CCK1 / CCK2 receptors in pancreatic acini (pT402 PAK2); format: cell-based, rat; settings: gastrin (CCKB agonist) 10 nM, A71378 (CCKA receptor agonist) 30 nM, 1 min
[3] = test system: ERK1/2 (p42/44) in pancreatic acini; assay: Effect of PAK2 inhibition on ERK1/2; format: cell-based, rat
[4] = test system: rat pancreatic acinar cells (amylase release); assay: Effect of PAK2 inhibition on amylase release; format: cell-based; settings: for Amylase secretion (% total), inhibitor with CCK 0.01 nM: 40 μM inhibitor/analogue + CCK 0.01 nM, CCK alone 11.9 ± 2.2; for Amylase secretion (% total), inhibitor with CCK 0.01 nM / Amylase secretion (% total), inhibitor with CCK 0.1 nM / Amylase secretion (% total), inhibitor with bombesin / Amylase secretion (% total), inhibitor without secretagogue / Amylase secretion (% total), no inhibitor: 30 min; for Amylase secretion (% total), inhibitor with CCK 0.1 nM: 40 μM inhibitor/analogue + CCK 0.1 nM, CCK alone 15.7 ± 0.4; for Amylase secretion (% total), inhibitor with bombesin: 40 μM inhibitor/analogue + bombesin 10 nM, bombesin alone 15.2 ± 0.8; for Amylase secretion (% total), inhibitor without secretagogue: 40 μM inhibitor/analogue, no secretagogue; for Amylase secretion (% total), no inhibitor: 5–10 experiments, untreated 3.8 ± 0.3, p<0.05 vs control
How it was run: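 Secretagogues were CCK (0.01 or 0.1 nM) or bombesin (10 nM). Amylase released over a 30 min incubation was measured with Phadebas reagent and expressed as % of total cellular amylase. Means of 5–10 experiments.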

[5] = test system: PAK2 (pT402) in pancreatic acini; format: cell-based, rat; settings: for PAK2 inhibition: IPA-3 40 μM, 15 min
[6] = test system: PAK2 (pT402) in pancreatic acini; assay: Time course of CCK and EGF stimulation of PAK2 T402 phosphorylation; format: cell-based, rat; settings: for T402 PAK2 phosphorylation at 1 minute: 1 min; for T402 PAK2 phosphorylation at 1 minute / duration of increase in phospho-T402 PAK2 / time of maximum T402 PAK2 phosphorylation: CCK 100 nM or EGF 10 nM
[7] = test system: PAK2 (pT402) in pancreatic acini; format: cell-based, rat
[8] = test system: PAK2 (pT402) in pancreatic acini; assay: Dose-response effect of CCK and CCK-JMV on T402 PAK2 phosphorylation; format: cell-based, rat; settings: 3 min
How it was run: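 Rat pancreatic acini were dispersed by collagenase and pre-incubated 2 h at 37 °C in HEPES-buffered (pH 7.45) standard incubation solution. They were then exposed for 3 min to graded concentrations of CCK or the test peptide, and lysed. Read-out was pT402 PAK2 western blot with total PAK2 as loading control, by chemiluminescence densitometry. Values are % of 100 nM CCK response; n=5; EC50 by curve fitting.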

[9] = test system: PAK2 (pT402) in pancreatic acini; assay: Effect of post-receptor stimulants on T402 PAK2 phosphorylation; format: cell-based, rat; settings: 1 μM each, 5 min

Endothelin-1: interacts with ET-1 and ET-3 receptors in the pancreatic acinar cell (CSCSSLMDKECVYFCHLDIIW; ends and bridges not checked; cysteine pairing not given here; UniProt P05305 53-73, looked up)
effect on phosphorylation of (T402) PAK2 [1]: did not produce any effect upon T402 PAK2 phosphorylation

basic fibroblast growth factor [bFGF]
T402 PAK2 phosphorylation by growth factors, % of control [1]: 228±37 of control
PAK2 activation (abstract, words) [1]: activated

gastrin
effect of selective receptor agonist on pT402 PAK2 phosphorylation [2]: did not produce any increase in pT402 PAK2 phosphorylation

Insulin: pancreatic growth factor
T402 PAK2 phosphorylation by growth factors, % of control [1]: 210±44 of control
effect of growth factors on PAK2 threonine 402 phosphorylation [1]: did not quite reach statistical significance

Oc1ccc2ccccc2c1SSc1c(O)ccc2ccccc12 [IPA-3, 1,1′-Dithiodi-2-naphthtol]
CCK induced phosphorylation of p42/44 with inhibitor ([3]; IPA-3 40 μM, then CCK 0.3 nM, p<0.05): 64±4 % of CCK 0.3 nM alone
effect on CCK-induced ERK1/2 activation (abstract, words) ([3]; rat pancreatic acini): reduced
reduction of bombesin-induced increase in amylase release ([4]; 40 μM IPA3, bombesin 10 nM): 55 % of the maximal bombesin-induced stimulation
reduction of CCK-induced increase in amylase release ([4]; 40 μM IPA3, both concentrations of CCK (0.01, 0.1 nM)): 63 % of maximal CCK stimulation
Amylase secretion (% total), inhibitor with CCK 0.01 nM [4]: 7.5 ± 1.3ˆ % total
Amylase secretion (% total), inhibitor with CCK 0.1 nM [4]: 9.6 ± 0.6ˆ % total
Amylase secretion (% total), inhibitor with bombesin [4]: 10.3± 0.9ˆ % total
Amylase secretion (% total), inhibitor without secretagogue [4]: 5.2 ± 0.5 % total
effect on amylase release induced by CCK or bombesin (abstract, words) ([4]; rat pancreatic acini): reduced
PAK2 inhibition [5]: 70%
PAK2 inhibition ([5]; listed as IPA3): approximately 70%
basal pT402 PAK2 phosphorylation with inhibitor ([5]; PP2 10 μM 1 h or IPA-3 40 μM 15 min, no stimulant): 32±6 % of control
effect on CCK-activation of PAK2 (abstract, words) ([5]; rat pancreatic acini): partially inhibited

secretin: gastrointestinal hormone activating adenylate cyclase
effect on phosphorylation of (T402) PAK2 [1]: did not increase phosphorylation of (T402) PAK2

vasoactive intestinal peptide (HSDAVFTDNYTRLRKQMAVKKYLNSILN; ends and bridges not checked; UniProt P01282 125-152, looked up) [VIP]
effect on phosphorylation of (T402) PAK2 [1]: did not increase phosphorylation of (T402) PAK2

CCCCCCCCCCCCCC(=O)O[C@@H]1[C@@H](C)[C@@]2(O)[C@@H](C=C(CO)C[C@]3(O)C(=O)C(C)=C[C@@H]23)[C@@H]2C(C)(C)[C@]12OC(C)=O [TPA, 12-O-tetradecanoylphorbol-13-acetate]
PAK2 activation (abstract, words) [1]: activated

Epidermal growth factor [EGF]
T402 PAK2 phosphorylation by growth factors, % of control [1]: 195±28 of control
PAK2 activation (abstract, words) [1]: activated
T402 PAK2 phosphorylation at 1 minute ([6]; mean ± S.E. of 5 experiments): 300±30 % of control
duration of increase in phospho-T402 PAK2 [6]: ≤ 3 min
time of maximum T402 PAK2 phosphorylation [6]: 1 min

COOH-terminal octapeptide of cholecystokinin [CCK]
PAK2 activation (abstract, words) [1]: activated
T402 PAK2 phosphorylation at 1 minute ([6]; mean ± S.E. of 5 experiments): 275±17 % of control
T402 PAK2 phosphorylation at 3 min ([6]; 3 min, CCK 100 nM, mean ± S.E. of 5 experiments, p<0.05): 298±26 % of control
duration of increase in phospho-T402 PAK2 [6]: over 15 min
time of maximum T402 PAK2 phosphorylation [6]: 3 min
subsequent partial decrease of PAK2 activation after rapid increase ([6]; CCK 100 nM, sustained over time): 40%
PKC-independent activation of PAK2 that was also PLC-independent ([7]; CCK1 receptor stimulation): 40%
maximal stimulation of T402 PAK2 phosphorylation ([8]; 100 nM CCK): 452±70 % of control
concentration at which increase in T402 PAK2 phosphorylation is detectable [8]: 10 pM
concentration of maximal stimulation of T402 PAK2 phosphorylation [8]: 100 nM
increase in amylase release ([4]; 0.01 nM CCK): 313±57%
increase in amylase release ([4]; 0.1 nM CCK): 413±11%
Amylase secretion (% total), no inhibitor ([4]; CCK 0.01 nM): 11.9 ± 2.2 % total
Amylase secretion (% total), no inhibitor ([4]; CCK 0.1 nM): 15.7 ± 0.4 % total

platelet-derived growth factor [PDGF]
T402 PAK2 phosphorylation by growth factors, % of control [1]: 240±44 of control
PAK2 activation (abstract, words) [1]: activated

C[N+](C)(C)CCOC(N)=O [carbachol]
PAK2 activation (abstract, words) [1]: activated

CN(C)CCCn1cc(C2=C(c3c[nH]c4ccccc34)C(=O)NC2=O)c2ccccc21 [GFX]
TPA-induced pT402 PAK2 phosphorylation after pretreatment ([7]; pretreatment GF109203X 5 μM 1 h, then TPA 1 μM 5 min, TPA alone 319±45): 100±26 % of control

hepatocyte growth factor [HGF]
effect of growth factors on PAK2 threonine 402 phosphorylation [1]: had no effect

Oc1ccc2cc(SSc3ccc4cc(O)ccc4c3)ccc2c1 [Pir 3,5, 6,6′-Dithiodi-2-naphthtol]
Amylase secretion (% total), inhibitor with CCK 0.01 nM [4]: 12.6 ± 0.8 % total
Amylase secretion (% total), inhibitor with CCK 0.1 nM [4]: 14.7± 1.0 % total
Amylase secretion (% total), inhibitor with bombesin [4]: 14.4 ± 1.2 % total
Amylase secretion (% total), inhibitor without secretagogue [4]: 4.3 ± 0.9 % total
effect on stimulated enzyme secretion ([4]; Pir3,5 40 μM, CCK or bombesin): had no effect on stimulated enzyme secretion

CNc1ccc2oc(C[C@H]3O[C@@]4(CC[C@H]3C)O[C@H]([C@H](C)C(=O)c3ccc[nH]3)[C@H](C)C[C@H]4C)nc2c1C(=O)O [A23187]
effect on PAK2 phosphorylation [9]: have no effect on PAK2

bombesin: pancreatic secretagogue that activates phospholipase C
PAK2 activation (abstract, words) [1]: activated
Amylase secretion (% total), no inhibitor ([4]; bombesin 10 nM): 15.2 ± 0.8 % total

insulin-like growth factor 1 [IGF-1]
effect of growth factors on PAK2 threonine 402 phosphorylation [1]: had no effect
